The subject of data set [1] is RPMI 8226 cells. Description: Western blot for mono-/poly-Ub and PARP-1. The conditions noted are these: RPMI 8226 cells treated with various concentrations for 6 h. The format is cell-based, human. Put shortly: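 RPMI 8226 cells (1,000,000/well) given a range of test-compound concentrations (1000x DMSO stock) or DMSO for 6 h. Lysis in RIPA with protease inhibitors (5 min, ice), then sonication and clearing at 17000 x g. Protein by BCA. After SDS-PAGE and PVDF wet transfer, membranes blocked in 5% milk/TBST and probed for PARP-1 (1:1,000 in 5% BSA/TBST), mono/poly-ubiquitin and α-tubulin as loading control.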
A general note: A western blot detects proteins with antibodies after separation by electrophoresis.

Data set [2] relates to 20S proteasome subunits PSMB5, PSMB10, PSMA5, PSMB1, and PSMB2. As to the kind of experiment: In situ competitive LC-MS/MS pull-down with probe 20. The data set is classed as cell-based, human. The conditions noted are these: RPMI 8226 cells, 100 nM 1 for 6 hours, then 10 μM 20; LFQ, n = 6. An outline of the steps:
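RPMI 8226 cells grown to confluence, then given fresh medium with 100 nM test compound (1000x DMSO stock) or DMSO for 6 h. Washed cells were sonicated in PBS. Lysate (2.32 mg/mL) got 10 μM alkyne probe, 1 h r.t. CuAAC used 30 μM biotin azide, 1 mM TCEP, 100 μM TBTA and 1 mM CuSO4 (1 h), then streptavidin enrichment and on-bead TCEP/iodoacetamide treatment. Trypsin digest, LC-MS/MS, LFQ ratios; n = 6 (3 biological × 2 technical).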

For data set [3], the system named is MM1.R cells. Description: Cell toxicity, WST-1 assay, MM1.R. The format is cell-based. The conditions noted are these: Homo sapiens, MM.1R, 48 h, read-out: EC50 cytotoxicity, MM1.R. An outline of the steps:
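MM1.R cells grown in RPMI-1640 with 10% FBS, non-essential amino acids and penicillin/streptomycin at 37 °C, 5% CO2. Cells exposed to a range of test-compound concentrations for 24 h or 48 h. Viability read by WST-1 per manufacturer's protocol as values relative to control, n = 3. EC50 fitted from concentration–response.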
Background: Tetrazolium dyes change colour on reduction, which living cells bring about.

Data set [4] relates to RPMI 8226 cells. As to the kind of experiment: Cell toxicity, WST-1 assay, RPMI 8226. The format is cell-based. The conditions noted are these: Homo sapiens, RPMI-8226, 48 h, read-out: EC50 cytotoxicity, RPMI 8226.
Data set [5] has as its system MM1.R. The conditions noted are these: read-out: Previously reported cytotoxicity, MM1.R; ref Hideshima et al., 2001; cited from earlier work.
The subject of data set [6] is RPMI 8226. The conditions noted are these: cited from earlier work.

We go through three molecules from publication PMC8201661 (Cell chemical biology, 2020).

Structures are written as SMILES.

As to `CC(C)CCCCC/C=C/C=C/C(=O)N[C@H](C(=O)N[C@H]1C[C@@H](O)CCNC(=O)/C=C/[C@H](C)NC1=O)[C@@H](C)O` [Compound 1, (2E,4E)-N-((2S,3R)-3-hydroxy-1-(((5S,8S,10S,E)-10-hydroxy-5-methyl-2,7-dioxo-1,6-diazacyclododec-3-en-8-yl)amino)-1-oxobutan-2-yl)-11-methyldodeca-2,4-dienamide], in data set [1], the “PARP-1 Western blot (apoptosis marker)” value was “PARP-1 cleavage” and the “Ubiquitinated proteins (mono-/poly-ubiquitin Western blot)” value is given as “concentration-dependent increase in ubiquitinated proteins”. For the same molecule, the “Competition of 20-enriched PSMB5, PSMB10, PSMA5, PSMB1 and PSMB2” value in data set [2] is listed as more than 50%. Besides, the EC50 in data set [3] is 23 nM. The EC50 in data set [4] is 31 nM.

Turning to `CC(C)C[C@H](NC(=O)[C@H](Cc1ccccc1)NC(=O)c1cnccn1)B(O)O` [bortezomib], the EC50 in data set [5] was 3 nM.

As to `CC(C)C[C@H](NC(=O)[C@H](CCc1ccccc1)NC(=O)CN1CCOCC1)C(=O)N[C@@H](Cc1ccccc1)C(=O)N[C@@H](CC(C)C)C(=O)[C@@]1(C)CO1` [carfilzomib], the EC50 in data set [6] was 5 nM.
